Experiments:
[1] = test system: high voltage calcium channels; conditions: at 100 µM; ref Huang et al., 2004; Li et al., 2005; cited from earlier work
[2] = test system: mouse liver microsomes (cytochrome P450, harmaline O-demethylation); experiment: Harmaline O-demethylation to harmalol in mouse liver microsomes; assay type: in vitro ADME
human CYP2D6 = conditions: ref Bui et al., 2008; cited from earlier work
[3] = test system: mice (retention time on inverted wire grid); experiment: Inverted grid test of behavioral toxicity; assay type: in vivo, mouse
[4] = test system: harmaline-induced tremor in ICR mice; experiment: Tremor measurement in the harmaline model; assay type: in vivo, mouse; conditions: harmaline 20 mg/kg
Summary of the method: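 Male ICR mice (20–24 g) sat on a motion-sensing platform; 20 min baseline, then harmaline 20 mg/kg, then test compound or saline vehicle 15 min later (time 0); 100 min recording; 5–6 mice/group. Read-out was 10–16 Hz motion power as % of 0–33 Hz power over 20–60 and 60–100 min. Reduction = 100×(1−[(DT−DB)/(mean VT−mean VB)]) versus vehicle group; repeated-measures ANOVA.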

[5] = test system: mice (sedation or ataxia); experiment: Gross observation in open fields; assay type: in vivo, mouse; conditions: doses below 200 mg/kg
human recombinant CYP3A4 = conditions: ref Bui et al., 2008; cited from earlier work
[6] = test system: CYP3A (mouse liver microsomes)
[7] = test system: GABAA receptor α1-null mice (tremor); experiment: Tremor measurement in the GABAA receptor α1-null model; assay type: in vivo, mouse; conditions: for tremor reduction compared to baseline: 20 mg/kg i.p., 30 min after drug, tail suspension
[8] = test system: mice (sedation/motor function); experiment: Horizontal wire test of behavioral toxicity; assay type: in vivo, mouse
pentylenetetrazol model = conditions: ref Handforth et al., 2010; cited from earlier work
[9] = ref Ertel and Clozel, 1997; cited from earlier work
[10] = test system: cytochrome P450 (harmaline O-demethylation to harmalol); experiment: Harmaline O-demethylation to harmalol in mouse liver microsomes; assay type: in vitro ADME; conditions: mouse, mouse liver microsomes, pH 7.5, probe harmaline (10 µM)
blood pressure = conditions: ref Dogrul et al., 2003; cited from earlier work
[11] = 12.5 mg/kg i.p., 20–60 min post-drug
[12] = 12.5 mg/kg i.p., 60–100 min post-drug

In the case of CC(C)[C@H]1c2ccc(F)cc2CC[C@@]1(CCN(C)CCCc1nc2ccccc2[nH]1)OC(=O)C1CC1.Cl.Cl [NNC 55-0396, (1S,2S)-2-(2-(N-[(3-benzimidazol-2-yl)propyl]-N-methylamino)ethyl)-6-fluoro-1,2,3,4-tetrahydro-1-isopropyl-2-naphtyl cyclopropanecarboxylate dihydrochloride], the “effect against high voltage calcium channels” value [1] is given as “no effect”, the Ki [2] is given as 950 nM and the “Ki for harmaline O-demethylation relative to mibefradil” value [2] is given as “approximately three-fold higher”. The “O-demethylation of harmaline, percentage of normal (mean ± S.D.)” value ([2]; drug 100 nM, 10 µM harmaline, mouse liver microsomes) was 103.7 ± 12.8%, the “O-demethylation of harmaline, percent of normal (mean ± S.D.)” value ([2]; drug 10 µM, 10 µM harmaline, mouse liver microsomes) was 46.6 ± 5.3% and the “Ki for human CYP2D6 relative to mibefradil” value (human CYP2D6) was “one-fourth that of mibefradil”. For the same compound, the “appearance (sedation) of drug/harmaline mice” value ([3]; drug 20 mg/kg i.p. then harmaline 20 mg/kg s.c.) was “did not appear sedated”, the “retention on the inverted grid compared with vehicle/harmaline mice” value ([3]; mouse, in vivo) was “better than vehicle/harmaline mice” and the “tremor generation reduced compared to the vehicle group” value (“tremor generation reduced” for short) [4, 11] was 48.5 ± 12.4%. The “tremor generation reduced” value [4, 12] was 48.9 ± 13.6%, the “tremor generation reduced” value ([4]; 20 mg/kg i.p., 20–60 min post-drug) was 73.6 ± 20.1% and the “tremor generation reduced” value ([4]; 20 mg/kg i.p., 60–100 min post-drug) was 85.1 ± 29.1%. The “gross observations in open fields: sedation or ataxia” value [5] was “did not reveal sedation or ataxia”, the “fold higher Ki than mibefradil” value (human recombinant CYP3A4) was 9 fold and the Ki [6] was 710 nM. For the same compound, the “Ki for testosterone 6-β-hydroxylation relative to mibefradil” value [6] was “over five-fold higher”, the “tremor reduction compared to baseline” value [7] was 49.2% and the “effect on the tremor motion power peak” value ([7]; 40 mg/kg i.p., individual α1-null mouse, retest 30 min later) was “suppressed the tremor motion power peak”. For the same compound, the “dose at which 3/6 failed the horizontal wire test” value ([8]; mouse, in vivo, ip) was 300 mg/kg, the “maximal dose at which 6/6 mice passed the horizontal wire test” value ([8]; mouse, in vivo, ip) was 200 mg/kg and the anti-seizure efficacy (pentylenetetrazol model) was “anti-seizure efficacy”.
For COc1ccc2c3c([nH]c2c1)C(C)=NCC3 [harmaline], the “retention time on the wire grid compared with vehicle/vehicle controls” value ([3]; vehicle-pre-treated mice, harmaline 20 mg/kg s.c., test 30 min later) was “reduced retention times on the wire grid”.
For COCC(=O)O[C@]1(CCN(C)CCCc2nc3ccccc3[nH]2)CCc2cc(F)ccc2[C@@H]1C(C)C [mibefradil], the “crossing of the blood–brain-barrier” value [9] is given as “does not cross the blood–brain-barrier”, the “Ki for harmaline O-demethylation relative to NNC 55-0396” value ([2]; mouse liver microsomes) is given as “less than a third that of NNC 55-0396” and the Ki at 20 min [10] is given as 290 nM. The “appearance (sedation) of drug/harmaline mice” value ([3]; mouse, in vivo) was “appeared sedated”, the “retention on the inverted grid compared with vehicle/harmaline mice” value ([3]; mouse, in vivo) was “worse retention” and the “tremor generation reduced” value [4, 11] was 23.1 ± 3.9%. For the same compound, the “tremor generation reduced” value [4, 12] was 20.8 ± 11.5%, the “dose reported to produce severe hypotension” value (blood pressure) was 30 mg/kg and the “tremor reduction compared to baseline” value [7] was “no effect on tremor”. The “maximal dose at which 6/6 mice passed the horizontal wire test” value ([8]; i.p., tested at 10-min intervals for 1.5 h) was 20 mg/kg and the “dose at which 3/6 failed the horizontal wire test” value ([8]; mouse, in vivo, ip, 1.5 h) was 30 mg/kg.
